The text below walks through data of ChEMBL document CHEMBL2203116, “Synthesis and evaluation of novel carbon-11 labeled oxopurine analogues for positron emission tomography imaging of translocator protein (18 kDa) in peripheral organs” (J Med Chem, 2011).

For data set [1], the system named is Kidney. Put plainly: Drug uptake in iv dosed Sprague-Dawley rat kidney upto 30 mins by PET scanning. It is filed as ADME, organism-based. Particulars: in vivo, 0.5 h; call rule not given here. In outline: (§1)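 Comparator radioligand 15–20 MBq/200 μL (0.15–0.18 nmol) injected iv into isoflurane-anesthetized male Sprague-Dawley rats. ROI time–activity curves for lung, heart, kidney, liver and cardiac blood pool. Uptake as decay-corrected SUV normalized to injected activity and body weight. n = 4, mean ± SD.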

The next data set has as its system Liver. As to the kind of experiment: Drug uptake in iv dosed Sprague-Dawley rat liver upto 30 mins by PET scanning. It is filed as ADME, organism-based. Particulars: in vivo, 0.5 h. An outline of the steps:
as §1

In another data set the test system is Blood. As to the kind of experiment: Drug uptake in iv dosed Sprague-Dawley rat cardiac blood pool up to 30 mins by PET scanning. It is filed as ADME, organism-based. Particulars: in vivo, 0.5 h. An outline of the steps:
as §1

Data set [2] has as its system Lung. Put plainly: Drug uptake in iv dosed Sprague-Dawley rat lung after 1 min by PET scanning. It is filed as ADME, organism-based. Particulars: in vivo. An outline of the steps: as §1
Data set [3] concerns Lung. As to the kind of experiment: Drug uptake in iv dosed Sprague-Dawley rat lung after 27.5 mins by PET scanning. Format: ADME, organism-based. Particulars: in vivo. An outline of the steps: as §1
Data set [4] deals with Heart. Put plainly: Drug uptake in iv dosed Sprague-Dawley rat heart after 10 mins by PET scanning. It is filed as ADME, organism-based. Particulars: in vivo. In outline: as §1
In data set [5] the test system is Kidney. As to the kind of experiment: Drug uptake in iv dosed Sprague-Dawley rat kidney after 10 mins by PET scanning. Format: ADME, organism-based. Particulars: in vivo. In outline: as §1
For data set [6], the system named is Heart. As to the kind of experiment: Drug uptake in iv dosed Sprague-Dawley rat heart upto 30 mins by PET scanning. It is filed as ADME, organism-based. Particulars: in vivo, 0.5 h. In outline:
as §1

A further data set deals with Translocator protein (Rattus norvegicus, UniProt P16257). Put plainly: Displacement of [11C]-PK-11195 from TPSO in Sprague-Dawley rat brain homogenate after 30 mins by gamma counting. It is filed as tissue-based. A general note: In a radioligand displacement assay an active substance lowers the binding of a labelled ligand.
Translocator protein, sequence (P16257 whole entry, looked up): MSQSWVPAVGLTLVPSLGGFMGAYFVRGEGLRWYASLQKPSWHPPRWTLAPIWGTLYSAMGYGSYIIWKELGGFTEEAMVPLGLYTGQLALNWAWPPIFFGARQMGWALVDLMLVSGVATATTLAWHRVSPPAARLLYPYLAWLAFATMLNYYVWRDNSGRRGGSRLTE
The nature of data set [7]: Lipophilicity, log D of the compound in octanol-phosphate buffer at pH 7.4 by shake flask method. Format: physicochemical. An outline of the steps: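 Radioligand (~200000 cpm) shaken with n-octanol (3.0 g) and 0.1 M sodium phosphate buffer pH 7.4 (3.0 g). Vortexed 3 min at room temperature, centrifuged 3500 rpm for 5 min. Phases weighed and counted; organic layer repartitioned until consistent. LogD = log of the cpm/g octanol to cpm/g buffer ratio. Triplicate.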

For `CC[C@@H](C)N([11CH3])C(=O)c1cc2ccccc2c(-c2ccccc2Cl)n1`, the Drug uptake entry in the data set on Kidney [1], in the data set on Liver, in the data set with Blood, in the data set on Lung [2], with Lung [3] and with Heart [4] was “Active” each time. The Drug uptake result in the data set on Kidney [5] and with Heart [6] was “Active” each time.
Regarding `CCN(Cc1ccccc1)C(=O)Cn1c(=O)n([11CH3])c2cnc(-c3ccccc3)nc21`, the Drug uptake result in the data set with Kidney [1], in the data set with Liver, in the data set on Blood and with Heart [6] was “Active” in each case. The SUV with Lung [2] is given as 7.6; with Lung [3] it was 2.3; in the data set with Heart [4] it was 4.2; in the data set on Kidney [5], 2.8.
On Translocator protein, `CCN(Cc1ccncc1)C(=O)Cn1c(=O)n(C)c2cnc(-c3ccccc3)nc21` yielded a Ki of 5.1 nM. The compound further returned a logD in data set [7] of 2.03.
`CCN(Cc1cccnc1)C(=O)Cn1c(=O)n(C)c2cnc(-c3ccccc3)nc21` had a Ki on Translocator protein of 13.2 nM. The compound also had a logD in data set [7] of 2.17.

The Ki is the equilibrium dissociation constant of an inhibitor or competing ligand from its target. A lower Ki goes with a stronger hold on the target. One may read the logD as lipophilicity at a set pH, counting ionised and neutral species. High values mean higher lipophilicity, low ones lower lipophilicity.
